RAM inhibit = blocks the yeast RAM network; hit rate 1.8% among 190,000; inhibition, % at 50 µM; S. cerevisiae dse1pr::URA3 reporter, 5-FOA growth OD615, 2 d; analog-sensitive cbk1-as2 kinase mutant strain;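 active means inhibition above a set limit, 3 SD over mean compound inhibition, cut at about 8.4% in these data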;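 further: inhibition rescues growth on 5-FOA so higher OD means more RAM inhibition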
Ins promoter up = MIN6 insulin promoter up-regulation | hit rate 0.3% among 190,000 | MIN6 insulin promoter-GFP reporter, high-content imaging; hits give high values | AID 1625 | z-score at 5 µM;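 active means z-score above 3 at 5 µM with at least 500 cells counted in the well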
Yeast growth inh = reduces growth of yeast BB579 in restrictive medium; hit rate 0.51% among 140,000; inhibition, % at 10 µM; AID 804; S. cerevisiae BB579 growth, OD615, 48 h;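 active means inhibition above a set limit, 3 SD over the mean compound inhibition, cut at about 44% in these data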
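System: DeaD yeast strain BB579; buffer or medium: CSMM-D dextrose restrictive medium; technique: OD at 615 nm; schedule: 4 h cell preincubation, 48 h compound exposure, 30 °C humidified; doses: single 10 µM dose; controls: amphotericin B 10 µg/mL, positive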
Yeast lifespan up = extends the lifespan of yeast; S. cerevisiae growth with nicotinamide, OD615; deaD strain in restrictive glucose medium; inhibition of the nicotinamide effect, % at 10 µM; hit rate 0.68% among 130,000;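 active means inhibition above a set limit, placed 3 SD over the median of all compounds, cut at about 26% in these data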
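Test system – modified budding yeast, DeaD strain · Compound – single dose 10 µM compound, 0.25% DMSO · Times – culture preincubation 4 h, compound exposure 48 h, both 30 °C · Detection – optical density (absorbance) at 615 nm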
INS promoter inh = TRM-6 insulin promoter activity inhibition | TRM-6 cells, insulin promoter-eGFP reporter, imaging; reporter expression induced with tamoxifen | inhibition, % at 2 µM | hit rate 0.9% among 130,000 | AID 1273;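 active means inhibition above the mean plus 3 SD, with well images judged a real hit on visual review, cut at about 60% in these data, passing the limit was not always enough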
Numbers stand for hits; 0 = inactive; ? = inconclusive; - = no result given. Shown are actives, neighbours in structure and some others; about 3.1% of the full set was active somewhere.

SMILES	RAM inhibit	Ins promoter up	Yeast growth inh	Yeast lifespan up	INS promoter inh
COc1ccc(/C=C2\CC/C(=C\c3ccc(OC)c(OC)c3)C2=O)cc1OC	11	0	0	0	0
O=C(CCc1nnc(Cc2ccc3c(c2)OCO3)o1)NCc1nc2ccccc2s1	0	-	-	-	78
CCn1ncc(Br)c1C(=O)Nc1sc2c(c1C(N)=O)CCC2	0	3.5	0	0	0
Cc1ccc(C(=O)NC(=S)N2CCN(C)CC2)cc1	0	0	0	0	0
CCOC(=O)c1c(NC(=O)CSc2nnnn2C)sc(C)c1C	0	0	0	0	0
Cc1ccc(S(=O)(=O)/N=C(\CCl)N2CCOCC2)cc1	0	0	0	0	0
COc1ccc(-c2nnc3sc(C(C)N4C(=O)c5ccccc5C4=O)nn23)cc1 (configuration not stated)	0	-	0	30	-
COc1ccccc1NC(=O)Cn1cc(C(=O)c2ccco2)c2ccccc21	0	0	-	-	-
Cc1c(OCc2ccc(C(=O)O)o2)ccc2c3c(c(=O)oc12)CCC3	9.4	0	0	0	0
Cc1c(C(=O)C(=O)NCc2cccs2)c2ccccc2n1C	0	0	-	-	-
OC(COc1ccc2ccccc2c1Br)Cn1cnc(-c2ccccc2)c1 (configuration not stated)	0	0	93	0	0
CCOC(=O)c1c(/N=C/c2cccc([N+](=O)[O-])c2O)sc(C)c1C	0	0	75	0	0
O=C(O)c1cc(-c2ccc(/C=C3/SC(=S)N(Cc4ccccc4)C3=O)o2)ccc1Cl	9.4	-	-	-	-
Fc1cccc(Cl)c1Cn1nnc2c(NCc3ccncc3)ncnc21	0	0	-	-	0
CC1=CS(=O)(=O)CC1Sc1nc2ccccc2[nH]1 (configuration not stated)	0	0	0	68	-
COc1ccc(C2=NCC(CSc3nccc(=O)[nH]3)S2)cc1 (configuration not stated)	0	-	0	0	86
Cc1ccc(S(=O)(=O)NCC(=O)OCC(=O)Nc2cccc(S(=O)(=O)NC3=NCCCCC3)c2)cc1	0	0	-	-	78
Cc1ccccc1OCCCN1C(=O)C(=O)c2cccc(C)c21	0	-	83	0	-
CCOC(=O)c1sc(=S)sc1SCc1cccc(C(F)(F)F)c1	8.9	0	0	0	0
COc1ccc(Nc2nc3ccc(C)cn3c(=O)c2/C=N/O)cc1	0	0	-	-	-
O=C(COC(=O)c1ccc[n+]([O-])c1)Nc1c(Br)cc([N+](=O)[O-])cc1Br	0	0	-	-	-
CNC(=O)c1ccc2c(c1)nnn2C	0	0	0	0	0
CC(OC(=O)C1CC1)C(=O)Nc1cc(C(F)(F)F)ccc1Cl (configuration not stated)	0	0	-	-	0
CC1CN(CC(O)COCc2ccc3c(c2)OCO3)CC(C)O1 (configuration not stated)	0	0	-	-	0
Cc1ccc(S(=O)(=O)NCCC(=O)OCC(=O)Nc2cccc(S(=O)(=O)NC3=NCCCCC3)c2)cc1	0	0	-	-	0
SMILES	RAM inhibit	Ins promoter up	Yeast growth inh	Yeast lifespan up	INS promoter inh
S=C(Nc1ccc(N2CCOCC2)cc1)Nc1ccc2nc(-c3ccco3)c(-c3ccco3)nc2c1	0	0	0	36.5	0
C=C(C)COc1ccc(-c2[nH]ncc2Oc2cccc(OC)c2)c(O)c1	0	0	75	0	0
O=[N+]([O-])c1cc(S(=O)(=O)C(F)(F)F)ccc1Sc1nc2ccccc2s1	8.5	0	0	0	0
CC1(C)CN=C(N2CCN(C3=NCC(C)(C)S3)CC2)S1	-	0	-	-	-
COC(=O)c1sccc1N/N=C/c1cccc(Oc2ccccc2)c1	8.5	0	0	0	0
Cc1ccc2nc3sc(C(=O)Nc4c(C)[nH]c(=O)[nH]c4=O)c(N)c3cc2c1	0	-	0	0	-
Cc1ccc(/C=C/C(=O)NCc2ccccn2)o1	0	0	0	0	66
S=C(Nc1ccc(Oc2ccccc2)cc1)N1CCN(c2ccccn2)CC1	0	0	-	-	0
c1ccn2cc(-c3ccc4c(c3)OCCO4)nc2c1	0	0	-	-	71.4
COC(=O)c1ccc(CN2[C@H](C(=O)OC)C[C@@]3(O)[C@@H](O)[C@@H](O)[C@@H](O)C[C@@H]23)cc1	-	0	-	-	-
O=C(/C=C/c1ccc([N+](=O)[O-])s1)N1CCCCC1	0	0	-	-	0
COc1cccc(Oc2cnc(N)nc2-c2ccc(OC)cc2O)c1	10	0	0	0	0
O=C(OCC(=O)N1CCCc2ccccc21)c1cncc(Br)c1	0	0	0	0	-
Cc1c(C(=O)NCCSCc2ccc(Cl)cc2Cl)cccc1[N+](=O)[O-]	11	0	0	0	0
Cc1cc(Nc2ccc(O)cc2)n2c(nc3ccccc32)c1C#N	9.1	0	-	-	-
CC(C)(C)c1ccc(-c2nnc(SCC(=O)NC3CCS(=O)(=O)C3)n2N)cc1 (configuration not stated)	0	0	-	-	?
Cc1cc2sc3ccccc3c(=O)c2c(C)c1O	0	0	-	-	-
O=C(Cc1ccc(F)cc1)Nc1cccc(-c2ccc3nncn3n2)c1	0	0	-	-	-
COc1ccc(N(C)C(=S)Oc2ccc(C(=O)Nc3ccccc3)cc2)cc1	0	0	0	0	0
CC(C)c1ccc(-c2nc(N3CCCCC3)[nH]c(=O)c2C#N)cc1	0	-	0	0	0
COc1ccc(/C=N/NC(=O)c2ccc(Cn3cc([N+](=O)[O-])cn3)o2)c(OC)c1C	9.5	0	0	0	-
COC(=O)c1cscc1NC(C)=O	0	0	0	0	75
CCOc1ccc(NC(=S)N(C)C)cc1	-	0	-	-	-
Cc1ccc(C(=O)OCn2ncc(Cl)c(Cl)c2=O)cc1	0	?	86	0	0
COc1ccccc1NC(=O)Nc1ccc(Cl)c(S(=O)(=O)Nc2ccccc2OC)c1	8.4	0	0	0	0
SMILES	RAM inhibit	Ins promoter up	Yeast growth inh	Yeast lifespan up	INS promoter inh
O=c1[nH]c2ccccc2nc1Cc1ccccc1	0	0	0	43	-
CCSc1nnc(NC(=O)COc2ccc(Cl)cc2)s1	0	0	-	-	0
CCCOc1ccc(Cn2c(=O)oc3ccc(C)cc32)cc1OC	8.6	0	0	-	0
O=C(Nc1cccc(F)c1)c1ccc(-c2ccccc2Cl)o1	10	0	0	0	?
O=C(Nc1ccccc1C(=O)Nc1nnc(C(F)(F)F)s1)c1ccccc1Cl	-	0	-	-	-
COc1ccc(CCNC(=O)COc2ccc(N(C)S(=O)(=O)c3ccc(C)cc3)cc2)cc1OC	0	-	-	-	-
O=C(O)c1cc(O)ccc1NC(=O)c1cccc2ccccc12	-	0	-	-	-
CCOC(=O)/C(=C\Nc1ccccc1C(F)(F)F)Sc1ncc(C(F)(F)F)cc1Cl	10.0	0	0	0	-

Screening data as filed in PubChem BioAssay.
